In ChEMBL document CHEMBL3259631, “Identification of the first potent, selective and bioavailable PPARα antagonist” (Bioorg Med Chem Lett, 2014):
pEC50, pIC50: −log10 of the molar value. In brackets after ≈: the same amount, converted by molar mass.

Columns and labels:
[1] = Metabolic stability in mouse plasma assessed as compound remaining at 1 uM after 60 mins by LC-MS/MS analysis; format: ADME, cell-free; details: read-out: Stability
Summary of the method: (§1)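 A 30 mM DMSO stock was diluted to 100 µM in acetonitrile, then spiked into thawed mouse plasma (1 µM final) and incubated at 37 °C. Aliquots were precipitated in acetonitrile containing buspirone, shaken 5 min and centrifuged at 4000g for 10 min. Supernatant was analysed by LC-MS/MS. Percent remaining = concentration at each time / t0 concentration × 100; mean of at least three experiments.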

[2] = Metabolic stability in mouse plasma assessed as compound remaining at 1 uM after 30 mins by LC-MS/MS analysis; format: ADME, cell-free; details: read-out: Stability; summary of the method: as §1
[3] = biological target: T1, Peroxisome proliferator-activated receptor alpha (Homo sapiens, UniProt Q07869); assay: Antagonist activity at human PPAR-alpha assessed as inhibition of GW7647-induced effect after overnight incubation by cell-based luciferase reporter gene assay
T1 sequence (Q07869 whole entry): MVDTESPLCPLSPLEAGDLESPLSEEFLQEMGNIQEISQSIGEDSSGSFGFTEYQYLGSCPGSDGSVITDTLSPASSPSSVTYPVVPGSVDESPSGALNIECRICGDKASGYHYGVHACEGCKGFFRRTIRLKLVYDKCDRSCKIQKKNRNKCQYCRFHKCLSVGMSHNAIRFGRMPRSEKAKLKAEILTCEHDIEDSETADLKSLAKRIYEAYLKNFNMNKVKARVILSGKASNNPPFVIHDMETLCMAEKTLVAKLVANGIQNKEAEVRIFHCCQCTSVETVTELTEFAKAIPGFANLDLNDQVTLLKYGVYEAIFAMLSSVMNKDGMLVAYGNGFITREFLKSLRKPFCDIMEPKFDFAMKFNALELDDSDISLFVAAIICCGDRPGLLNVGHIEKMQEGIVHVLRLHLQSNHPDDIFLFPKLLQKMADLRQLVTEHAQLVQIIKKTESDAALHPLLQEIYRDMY

[4] = Solubility of the compound in aqueous buffer at pH 7.4 after 24 hrs by LC-MS/MS analysis; format: physicochemical
Summary of the method: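 Compound from a 10 mM DMSO stock was added to pH 7.4 buffer, vortexed 2 min, then shaken on an orbital shaker for 24 h at room temperature. Samples were then vacuum-filtered through a polycarbonate membrane before measurement.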

[5] = (§2) Metabolic stability in mouse plasma assessed as compound remaining at 1 uM after 24 hrs by LC-MS/MS analysis; format: ADME, cell-free; details: read-out: Stability; summary of the method: as §1
[6] = system: Plasma; assay: as §2; format: ADME, cell-free; details: 24 h, 1 µM; summary of the method: as §1
[7] = biological target: T1, Peroxisome proliferator-activated receptor alpha; assay: Agonist activity at human PPAR-alpha
[8] = biological target: T2, Peroxisome proliferator-activated receptor gamma (Homo sapiens, UniProt P37231); assay: Inhibition of human PPAR-gamma
T2 sequence (P37231 whole entry): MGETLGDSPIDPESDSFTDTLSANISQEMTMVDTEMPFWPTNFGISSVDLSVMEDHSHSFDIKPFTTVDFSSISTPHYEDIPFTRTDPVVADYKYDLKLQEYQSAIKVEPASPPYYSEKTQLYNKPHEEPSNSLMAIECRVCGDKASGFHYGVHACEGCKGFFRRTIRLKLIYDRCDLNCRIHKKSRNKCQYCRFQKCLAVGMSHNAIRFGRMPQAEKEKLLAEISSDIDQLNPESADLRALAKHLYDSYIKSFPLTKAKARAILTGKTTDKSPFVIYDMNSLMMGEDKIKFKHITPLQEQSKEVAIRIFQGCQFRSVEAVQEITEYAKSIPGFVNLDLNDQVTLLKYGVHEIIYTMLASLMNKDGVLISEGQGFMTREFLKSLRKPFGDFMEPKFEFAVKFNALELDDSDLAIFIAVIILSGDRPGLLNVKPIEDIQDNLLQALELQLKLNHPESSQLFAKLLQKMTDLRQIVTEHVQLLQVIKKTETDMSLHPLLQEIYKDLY

[9] = AUC in CD-1 mouse at 30 mg/kg, ip; format: ADME, organism-based; parameters: dose 30 mg/kg, route intraperitoneal; details: plasma
Summary of the method: (§3)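 Mouse pharmacokinetics in CD1 mice given a single intraperitoneal dose of 30 mpk, formulated in saline or in 98% saline/2% tween.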

[10] = biological target: T3, Peroxisome proliferator-activated receptor delta (Homo sapiens, UniProt Q03181); assay: Inhibition of human PPAR-delta
T3 sequence (Q03181 whole entry): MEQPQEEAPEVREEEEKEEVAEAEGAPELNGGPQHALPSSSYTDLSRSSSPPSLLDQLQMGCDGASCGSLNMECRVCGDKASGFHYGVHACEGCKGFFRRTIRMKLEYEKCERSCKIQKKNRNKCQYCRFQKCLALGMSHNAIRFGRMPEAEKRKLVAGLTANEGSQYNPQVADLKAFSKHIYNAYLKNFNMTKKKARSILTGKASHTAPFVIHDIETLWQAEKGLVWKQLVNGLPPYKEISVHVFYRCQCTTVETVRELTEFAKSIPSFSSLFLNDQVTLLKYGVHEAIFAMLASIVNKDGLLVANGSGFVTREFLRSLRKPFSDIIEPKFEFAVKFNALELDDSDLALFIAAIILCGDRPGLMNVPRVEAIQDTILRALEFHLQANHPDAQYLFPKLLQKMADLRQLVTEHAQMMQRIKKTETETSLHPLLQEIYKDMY

[11] = biological target: Estrogen receptor beta (Homo sapiens, UniProt Q92731); assay: Inhibition of human estrogen receptor beta
[12] = Cmax in CD-1 mouse at 30 mg/kg, ip after 1 hr; format: ADME, organism-based; parameters: dose 30 mg/kg, route intraperitoneal; details: in vivo; summary of the method: as §3
[13] = biological target: T4, Glucocorticoid receptor (Homo sapiens, UniProt P04150); assay: Inhibition of human glucocorticoid receptor
T4 sequence (P04150 whole entry): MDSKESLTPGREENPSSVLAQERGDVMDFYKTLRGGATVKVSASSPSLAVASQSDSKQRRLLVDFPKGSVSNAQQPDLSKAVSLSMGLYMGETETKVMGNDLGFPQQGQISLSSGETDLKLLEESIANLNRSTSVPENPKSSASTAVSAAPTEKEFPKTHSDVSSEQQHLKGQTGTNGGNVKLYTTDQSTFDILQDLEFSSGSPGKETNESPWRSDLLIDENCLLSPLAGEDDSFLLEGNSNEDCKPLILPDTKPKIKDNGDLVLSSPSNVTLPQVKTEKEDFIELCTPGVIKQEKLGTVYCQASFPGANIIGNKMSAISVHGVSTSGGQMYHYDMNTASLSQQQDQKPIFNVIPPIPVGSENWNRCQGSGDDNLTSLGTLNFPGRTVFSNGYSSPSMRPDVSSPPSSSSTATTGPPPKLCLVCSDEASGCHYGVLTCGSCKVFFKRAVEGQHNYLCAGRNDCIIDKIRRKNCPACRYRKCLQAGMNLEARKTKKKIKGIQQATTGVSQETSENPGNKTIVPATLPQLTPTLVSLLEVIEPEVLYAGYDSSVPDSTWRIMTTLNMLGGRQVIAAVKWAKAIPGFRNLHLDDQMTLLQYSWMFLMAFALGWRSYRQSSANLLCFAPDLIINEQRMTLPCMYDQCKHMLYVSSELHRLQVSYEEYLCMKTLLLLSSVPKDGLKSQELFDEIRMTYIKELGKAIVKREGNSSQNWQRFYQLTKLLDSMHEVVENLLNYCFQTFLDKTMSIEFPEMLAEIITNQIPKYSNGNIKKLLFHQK

[14] = biological target: T5, Thyroid hormone receptor beta (Homo sapiens, UniProt P10828); assay: Inhibition of human thyroid hormone receptor-beta
T5 sequence (P10828 whole entry): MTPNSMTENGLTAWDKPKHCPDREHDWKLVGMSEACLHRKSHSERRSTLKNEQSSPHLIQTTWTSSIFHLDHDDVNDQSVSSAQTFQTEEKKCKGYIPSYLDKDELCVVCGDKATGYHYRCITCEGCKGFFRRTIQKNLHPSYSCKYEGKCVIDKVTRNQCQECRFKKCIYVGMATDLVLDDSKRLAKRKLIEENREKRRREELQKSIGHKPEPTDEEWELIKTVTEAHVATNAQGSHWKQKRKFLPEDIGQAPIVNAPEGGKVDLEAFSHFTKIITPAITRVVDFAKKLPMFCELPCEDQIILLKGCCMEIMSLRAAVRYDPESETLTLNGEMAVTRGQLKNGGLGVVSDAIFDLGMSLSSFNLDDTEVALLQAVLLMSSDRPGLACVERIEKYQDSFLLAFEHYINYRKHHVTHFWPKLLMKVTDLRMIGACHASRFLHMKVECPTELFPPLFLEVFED

[15] = system: Plasma; assay: Drug level in mouse plasma treated with 1 uM 5 after 24 hrs by LC-MS/MS analysis; format: ADME, cell-free

Estrogen receptor beta, sequence (Q92731 whole entry): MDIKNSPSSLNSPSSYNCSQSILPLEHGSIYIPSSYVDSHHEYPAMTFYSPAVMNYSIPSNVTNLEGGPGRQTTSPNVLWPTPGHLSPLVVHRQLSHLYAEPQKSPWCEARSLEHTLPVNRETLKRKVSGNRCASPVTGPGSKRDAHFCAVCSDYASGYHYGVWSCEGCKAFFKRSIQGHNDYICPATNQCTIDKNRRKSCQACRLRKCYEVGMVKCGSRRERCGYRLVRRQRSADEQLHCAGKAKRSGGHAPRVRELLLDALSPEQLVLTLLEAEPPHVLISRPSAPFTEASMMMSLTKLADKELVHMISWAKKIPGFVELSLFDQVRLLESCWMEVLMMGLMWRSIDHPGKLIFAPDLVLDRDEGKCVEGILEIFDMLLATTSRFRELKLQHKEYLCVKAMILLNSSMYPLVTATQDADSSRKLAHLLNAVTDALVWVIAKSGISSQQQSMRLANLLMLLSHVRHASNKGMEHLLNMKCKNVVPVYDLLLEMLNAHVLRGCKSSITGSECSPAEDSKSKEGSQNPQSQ

Compound	remaining at 1 h, 1 µM [1]	remaining at 0.5 h, 1 µM [2]	pIC50 [3]	solubility at 24 h [4]	also measured
CCn1c(CCCc2ccc(OC(C)(C)C(=O)NS(=O)(=O)c3ccoc3)cc2)nn(Cc2ccc(C(C)(C)C)cc2)c1=O	66.6%	75.4%	7.11		
CCn1c(CCCc2ccc(OC(C)(C)C(=O)NS(=O)(=O)C3CCCCC3)cc2)nn(Cc2ccc(C(C)(C)C)cc2)c1=O	43.6%	60.5%	8.52		
CCn1c(CCCc2ccc(OC(C)(C)C(=O)NS(=O)(=O)C3CC3)cc2)nn(Cc2ccc(C(C)(C)C)cc2)c1=O	0.1%	1.7%	8.18		
CCn1c(CCCc2ccc(OC(C)(C)C(=O)NS(=O)(=O)c3ccccc3)cc2)nn(Cc2ccc(C(C)(C)C)cc2)c1=O	0.7%	6.7%			
CCn1c(CCCc2ccc(OC(C)(C)C(=O)NS(=O)(=O)C3=CCOC=C3)cc2)nn(Cc2ccc(C(C)(C)C)cc2)c1=O	86.5%	86.9%	7.38		
CCn1c(CCCc2ccc(OC(C)(C)C(=O)NS(=O)(=O)C3CCCC3)cc2)nn(Cc2ccc(C(C)(C)C)cc2)c1=O	7%	21%	8.34		
C/C(=C/C(=O)c1ccccc1)N[C@@H](Cc1ccc(OCCc2nc(-c3ccccc3)oc2C)cc1)C(=O)O					pEC50 [7]: 6.62
CCn1c(CCCc2ccc(-c3ccc(NS(=O)(=O)c4ccc(-c5ccc(OC)cc5)cc4)cc3)cc2)nn(Cc2ccc(C(C)(C)C)cc2)c1=O			5.32	0.082 µM (≈ 0.0586 µg/mL)	pIC50 [8]: < 4.00; AUC [9]: 23000 ng·h/mL; pIC50 [10]: < 4.00; pIC50 [11]: 4.46; Cmax [12]: 7.2 µM; remaining at 24 h, 1 µM [5]: 119%; pIC50 [13]: 4.49; pIC50 [14]: < 4.16
CCn1c(CCCc2ccc(OC(C)(C)C(=O)NS(=O)(=O)c3ccc(C(C)C)cc3)cc2)nn(Cc2ccc(C(C)(C)C)cc2)c1=O	81.9%	89.5%	7.89		remaining at 24 h, 1 µM [5]: 2.7%
CCn1c(CCCc2ccc(OC(C)(C)C(=O)NS(=O)(=O)c3ccc(C(F)(F)F)cc3)cc2)nn(Cc2ccc(C(C)(C)C)cc2)c1=O	105%	103%	7.47		remaining at 24 h, 1 µM [5]: 53.7%
CCn1c(CCCc2ccc(OC(C)(C)C(=O)O)cc2)nn(Cc2ccc(C(C)(C)C)cc2)c1=O					Drug metabolism [15]: metabolite_detected

Now from value to molecule, other results behind:

remaining at 1 h, 1 µM [1]	remaining at 0.5 h, 1 µM [2]	pIC50 [3]	solubility at 24 h [4]	Compound	also measured
63.7%	73.1%	8.55		CCn1c(CCCc2ccc(OC(C)(C)C(=O)NS(=O)(=O)c3ccc(C)cc3)cc2)nn(Cc2ccc(C(C)(C)C)cc2)c1=O	
		6.94	0.091 µM (≈ 0.0556 µg/mL)	CCn1c(CCCc2ccc(-c3ncc(NS(=O)(=O)c4ccccc4)cn3)cc2)nn(Cc2ccc(C(C)(C)C)cc2)c1=O	remaining at 24 h, 1 µM [5]: 119%
62.3%	80%	7.22		CCn1c(CCCc2ccc(CC(C)(C)C(=O)NS(=O)(=O)c3ccccc3)cc2)nn(Cc2ccc(C(C)(C)C)cc2)c1=O	
		6.95	0.423 µM (≈ 0.232 µg/mL)	CCn1c(CCCc2ccc(-c3ccc(NS(C)(=O)=O)cn3)cc2)nn(Cc2ccc(C(C)(C)C)cc2)c1=O	remaining at 24 h, 1 µM [5]: 105%
		6.66	4.9 µM (≈ 2.99 µg/mL)	CCn1c(CCCc2ccc(-c3cnc(NS(=O)(=O)c4ccccc4)cn3)cc2)nn(Cc2ccc(C(C)(C)C)cc2)c1=O	Stability [6]: 131.2%
75.2%	82.4%	7.10		CCn1c(CCCc2ccc(OC(C)(C)C(=O)NS(=O)(=O)c3cccnc3)cc2)nn(Cc2ccc(C(C)(C)C)cc2)c1=O	remaining at 24 h, 1 µM [5]: 0.2%
		7.68	0.018 µM (≈ 0.011 µg/mL)	CCn1c(CCCc2ccc(-c3ccc(NS(=O)(=O)c4ccccc4)cc3)cc2)nn(Cc2ccc(C(C)(C)C)cc2)c1=O	Stability [6]: 124.7%
		6.91	0.014 µM (≈ 0.00854 µg/mL)	CCn1c(CCCc2ccc(-c3ccc(NS(=O)(=O)c4ccccc4)nc3)cc2)nn(Cc2ccc(C(C)(C)C)cc2)c1=O	Stability [6]: 128.7%
		6.41	0.037 µM (≈ 0.0225 µg/mL)	CCn1c(CCCc2ccc(-c3cccc(NS(=O)(=O)c4ccccc4)c3)cc2)nn(Cc2ccc(C(C)(C)C)cc2)c1=O	Stability [6]: 136%
		6.51	0.012 µM (≈ 0.00747 µg/mL)	CCn1c(CCCc2ccc(-c3ccc(NS(=O)(=O)Cc4ccccc4)cc3)cc2)nn(Cc2ccc(C(C)(C)C)cc2)c1=O	Stability [6]: 133.9%
